Experimental data taken from ChEMBL document CHEMBL1153363, “Structure-activity relationships for a series of quinoline-based compounds active against replicating and nonreplicating Mycobacterium tuberculosis” (J Med Chem, 2009).
≈ marks a conversion by molar mass, not a printed value.

What was measured:
[1] = tested on: Mycobacterium tuberculosis; assay: Antitubercular activity against replicating form of Mycobacterium tuberculosis H37Rv ATCC 27294 after 7 days by microplate alamar blue assay; assay type: functional; conditions: 168 h
In short: (§1)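 12.8 mM DMSO stocks; two-fold dilutions in Middlebrook 7H12 broth, final 128 to 0.5 µM. Inoculum 2 × 10⁵ cfu/mL, 37 °C. On day 7, Tween 80 plus Alamar Blue added; fluorescence read (ex 530/em 590 nm) after 16-24 h more. MIC = lowest concentration giving ≥90% fluorescence drop versus bacteria-only controls; mean of two runs. RMP and INH positive controls.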

[2] = tested on: Mycobacterium tuberculosis; assay: Antitubercular activity against non replicating persistent form of Mycobacterium tuberculosis H37Rv ATCC 27294 after 10 days by LORA; assay type: functional; conditions: 240 h
In short: (§2)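 Recombinant H37Rv (pFCA-luxAB, V. harveyi luciferase, acetamidase promoter), low-oxygen adapted in fermentor, washed in PBS, stored at -80 °C. About 10⁵ cfu/mL of thawed cells exposed to two-fold serial dilutions in 7H12, 10 days anaerobic at 37 °C. Luminescence read after 28 h aerobic recovery (5% CO₂). MIC = lowest concentration preventing recovery (90% reduction versus untreated), read graphically.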

[3] = tested on: Vero; assay: Cytotoxicity against african green monkey Vero cells after 72 hrs by Cell titer assay; assay type: cell-based, Chlorocebus sabaeus
In short: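 Vero CCL-81 cells, log phase. Samples from 12.8 mM DMSO stocks in geometric 3-fold dilutions in MEM with 10% FBS, 25 mM HEPES, 0.2% NaHCO₃ and 2 mM glutamine; DMSO ≤1% v/v final. Run in duplicate, 72 h at 37 °C, 5% CO₂. Viability by CellTiter 96 aqueous assay, absorbance 490 nm; IC50 from curve fitting.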

[4] = tested on: Mycobacterium tuberculosis; assay: Ratio of MIC for non replicating persistent form of Mycobacterium tuberculosis H37Rv ATCC 27294 by LORA to MIC for replicating form of Mycobacterium tuberculosis H37Rv ATCC 27294 by microplate alamar blue assay; assay type: functional
[5] = tested on: Mycobacterium tuberculosis; assay: Antitubercular activity against Mycobacterium tuberculosis; assay type: functional; in short: as §1
[6] = tested on: Mycobacterium tuberculosis; assay: Antitubercular activity against replicating form of Mycobacterium tuberculosis; assay type: functional; in short: as §1
[7] = tested on: Mycobacterium tuberculosis; assay: Antitubercular activity against non replicating persistent form of Mycobacterium tuberculosis; assay type: functional; in short: as §2
[8] = Chlorocebus sabaeus, Vero, 72 h

CCOC(=O)c1cc(COc2cc(C(F)(F)F)nc3cc(C(F)(F)F)cc(C(F)(F)F)c23)on1 was tested. Which MIC [1] did it give?
Its MIC is 0.77 µM (≈ 0.387 µg/mL).

And the MIC [2]?
The MIC was 10 µM (≈ 5.02 µg/mL).

What about the IC50 [3, 8] of the same compound?
The IC50 was over 128 µM.

Which results are given for CCOC(=O)c1nc(COc2cc(C(F)(F)F)nc3c(C(F)(F)F)cccc23)cs1?
MIC [1]: 16.5 µM (≈ 7.43 µg/mL); IC50 [3, 8]: > 128 µM

For CCOC(=O)c1cc(COc2ccnc3cc(Cl)ccc23)on1, which MIC [1] is on record?
The MIC was 3.8 µM (≈ 1.26 µg/mL).

And the MIC [2]?
Its MIC is 99.7 µM (≈ 33.2 µg/mL).

What about the IC50 [3, 8] of the same compound?
The IC50 was over 128 µM.

And the Ratio [4]?
The Ratio was 25.

For CCOC(=O)c1cc(COc2cc(C(F)(F)F)nc3c(OC(F)(F)F)cccc23)on1, which MIC [1] is on record?
Its MIC is 2.6 µM (≈ 1.17 µg/mL).

And the MIC [2]?
Its MIC is 7 µM (≈ 3.15 µg/mL).

And the IC50 [3, 8]?
Its IC50 is over 128 µM.

With CCOC(=O)C1=NOC(COc2cc(C(F)(F)F)nc3c(C(F)(F)F)cccc23)C1 (configuration not stated) as the compound, how does the MIC [1] read?
The MIC was 22.2 µM (≈ 9.69 µg/mL).

What about the IC50 [3, 8] of the same compound?
The IC50 was over 128 µM.

How did the MIC [1] turn out when CCOC(=O)c1cc(COc2cc(C(F)(F)F)nc3c(Cl)cccc23)on1 was run?
Its MIC is 62.9 µM (≈ 25.2 µg/mL).

And the MIC [2]?
The MIC was 49.3 µM (≈ 19.8 µg/mL).

What does the source list for CO[C@H]1/C=C/O[C@@]2(C)Oc3c(C)c(O)c4c(O)c(c(/C=N/N5CCN(C)CC5)c(O)c4c3C2=O)NC(=O)/C(C)=C\C=C\[C@H](C)[C@H](O)[C@@H](C)[C@@H](O)[C@@H](C)[C@H](OC(C)=O)[C@@H]1C [RIFAMPIN]?
MIC [1]: 0.1 µM (≈ 0.0823 µg/mL); MIC [2]: 1.9 µM (≈ 1.56 µg/mL); IC50 [3, 8]: 127 µM; IC50 ([3]; vero): 127 µM

How did the MIC [5] turn out when OC(c1cc(C(F)(F)F)nc2c(C(F)(F)F)cccc12)C1CCCCN1 (configuration not stated) [MEFLOQUINE] was run?
The MIC was 13 µM (≈ 4.92 µg/mL).

Which MIC [1] does the source give for CCOC(=O)c1ccc(COc2cc(C(F)(F)F)nc3c(C(F)(F)F)cccc23)o1 here?
Its MIC is over 128 µM.

And the IC50 [3, 8]?
Its IC50 is 118 µM.

With CCOC(=O)c1cc(COc2cc(C(F)(F)F)nc3c(F)cc(F)cc23)on1 as the compound, how does the MIC [1] read?
The MIC was 14.6 µM (≈ 5.87 µg/mL).

For CN[C@@H]1[C@H](O[C@H]2[C@H](O[C@H]3[C@H](O)[C@@H](O)[C@H](N=C(N)N)[C@@H](O)[C@@H]3N=C(N)N)O[C@@H](C)[C@]2(O)C=O)O[C@@H](CO)[C@H](O)[C@H]1O [STREPTOMYCIN], which MIC [1] is on record?
The MIC was 0.3 µM (≈ 0.174 µg/mL).

With CCOC(=O)c1cc(COc2ccnc3cc(C(F)(F)F)ccc23)on1 as the compound, how does the MIC [1] read?
Its MIC is 3.3 µM (≈ 1.21 µg/mL).

And the MIC [2]?
The MIC was 81.9 µM (≈ 30 µg/mL).

And the Ratio [4]?
The Ratio was 25.

Which results are given for CCOC(=O)c1cc(COc2cc(C(F)(F)F)nc3c(C(F)(F)F)cc(OC)cc23)on1?
MIC [1]: 66.1 µM (≈ 30.7 µg/mL); IC50 [3, 8]: > 128 µM

What does the source list for CCOC(=O)c1cc(CCOc2cc(C(F)(F)F)nc3c(C(F)(F)F)cccc23)on1?
MIC [1]: 3.4 µM (≈ 1.52 µg/mL); MIC [2]: 9.9 µM (≈ 4.44 µg/mL); IC50 [3, 8]: > 128 µM

Which MIC [1] does the source give for FC(F)(F)c1cc(OCc2nnn[nH]2)c2cccc(C(F)(F)F)c2n1 here?
Its MIC is over 128 µM.

With CCOC(=O)c1cc(COc2cc(C(F)(F)F)nc3cc(C(F)(F)F)ccc23)on1 as the compound, how does the MIC [1] read?
Its MIC is 1.3 µM (≈ 0.565 µg/mL).

And the IC50 [3, 8]?
The IC50 was over 128 µM.

With CCOC(=O)c1cc(COc2cc(C(F)(F)F)nc3c(C(F)(F)F)cccc23)on1 as the compound, how does the MIC [6] read?
Its MIC is 0.9 µM (≈ 0.391 µg/mL).

What about the MIC [7] of the same compound?
The MIC was 12.2 µM (≈ 5.3 µg/mL).

And the MIC [1]?
Its MIC is 0.9 µM (≈ 0.391 µg/mL).

And the MIC [2]?
Its MIC is 12.2 µM (≈ 5.3 µg/mL).

And the IC50 [3, 8]?
Its IC50 is over 128 µM.

CCOC(=O)c1cc(COc2ccnc3c(C(F)(F)F)cccc23)on1 was tested. Which MIC [1] did it give?
The MIC was 10.6 µM (≈ 3.88 µg/mL).

What about the MIC [2] of the same compound?
The MIC was 56.6 µM (≈ 20.7 µg/mL).

What about the IC50 [3, 8] of the same compound?
The IC50 was over 128 µM.

Which results are given for O=[N+]([O-])c1ccc(COc2cc(C(F)(F)F)nc3c(C(F)(F)F)cccc23)o1?
MIC [1]: 6.3 µM (≈ 2.56 µg/mL); IC50 [3, 8]: 15.4 µM

With CCOC(=O)c1cc(COc2ccnc3ccccc23)on1 as the compound, how does the MIC [1] read?
The MIC was 25.1 µM (≈ 7.49 µg/mL).

And the MIC [2]?
Its MIC is 13.2 µM (≈ 3.94 µg/mL).

And the IC50 [3, 8]?
The IC50 was over 128 µM.

With CCOC(=O)c1cccc(COc2cc(C(F)(F)F)nc3c(C(F)(F)F)cccc23)n1 as the compound, how does the MIC [1] read?
Its MIC is over 128 µM.

Which MIC [1] does the source give for CCOC(=O)c1cc(COc2cc(C(=O)OCC)nc3ccccc23)on1 here?
Its MIC is 7.9 µM (≈ 2.93 µg/mL).

And the MIC [2]?
Its MIC is 15.7 µM (≈ 5.81 µg/mL).

And the IC50 [3, 8]?
Its IC50 is over 128 µM.

With CCOC(=O)c1coc(COc2cc(C(F)(F)F)nc3c(C(F)(F)F)cccc23)n1 as the compound, how does the MIC [1] read?
Its MIC is over 128 µM.

Which MIC [1] does the source give for CCOC(=O)c1cc(COc2cc(C(F)(F)F)nc3c(C(F)(F)F)cccc23)no1 here?
Its MIC is 3.6 µM (≈ 1.56 µg/mL).

What about the IC50 [3, 8] of the same compound?
Its IC50 is over 128 µM.

With CCOC(=O)c1ccc(COc2cc(C(F)(F)F)nc3c(C(F)(F)F)cccc23)cc1 as the compound, how does the MIC [1] read?
Its MIC is over 128 µM.

What about the IC50 [3, 8] of the same compound?
Its IC50 is over 128 µM.

How did the MIC [1] turn out when CCOC(=O)c1cc(Cn2ccc(=O)c3ccc(C(F)(F)F)cc32)on1 was run?
Its MIC is over 128 µM.

Which results are given for CCC(=O)c1cc(COc2cc(C(F)(F)F)nc3c(C(F)(F)F)cccc23)on1?
MIC [1]: 27.4 µM (≈ 11.5 µg/mL); IC50 [3, 8]: 64.9 µM

Which MIC [1] does the source give for CCOC(=O)c1cc(COc2cc(C(F)(F)F)nc3c(C)cccc23)on1 here?
The MIC was 1.8 µM (≈ 0.685 µg/mL).

And the MIC [2]?
The MIC was 10.4 µM (≈ 3.96 µg/mL).

And the IC50 [3, 8]?
The IC50 was over 128 µM.

With CCOC(=O)c1cc(COc2cc(C(F)(F)F)nc3ccccc23)on1 as the compound, how does the MIC [1] read?
The MIC was 3.2 µM (≈ 1.17 µg/mL).

What about the MIC [2] of the same compound?
The MIC was 25.1 µM (≈ 9.19 µg/mL).

And the IC50 [3, 8]?
The IC50 was over 128 µM.

Which MIC [1] does the source give for NNC(=O)c1ccncc1 [ISONIAZID] here?
Its MIC is 0.5 µM (≈ 0.0686 µg/mL).

What about the MIC [2] of the same compound?
Its MIC is over 128 µM.

And the IC50 [3, 8]?
The IC50 was over 128 µM.

How did the MIC [1] turn out when CCOC(=O)c1cc(COc2cc(C(F)(F)F)nc3c(F)cccc23)on1 was run?
Its MIC is 11.3 µM (≈ 4.34 µg/mL).

And the MIC [2]?
Its MIC is 39 µM (≈ 15 µg/mL).

And the IC50 [3, 8]?
Its IC50 is over 128 µM.

Which results are given for CCOC(=O)c1cc(COc2cc(C(F)(F)F)nc3cc(Cl)cc(Cl)c23)on1?
MIC [1]: 1.9 µM (≈ 0.827 µg/mL); MIC [2]: 3.7 µM (≈ 1.61 µg/mL); IC50 [3, 8]: > 128 µM

For CCOC(=O)c1cc(COc2cc(C(F)(F)F)nc3c(F)ccc(F)c23)on1, which MIC [1] is on record?
Its MIC is 41.2 µM (≈ 16.6 µg/mL).

What about the MIC [2] of the same compound?
The MIC was 52.8 µM (≈ 21.2 µg/mL).

What does the source list for CCOC(=O)c1cc(COc2cc(C(F)(F)F)nc3ccc(C(F)(F)F)cc23)on1?
MIC [1]: 3.7 µM (≈ 1.61 µg/mL); MIC [2]: 7.6 µM (≈ 3.3 µg/mL); IC50 [3, 8]: > 128 µM; Ratio [4]: 2

Which MIC [1] does the source give for CCOC(=O)c1cc(COc2cc(C(F)(F)F)nc3cccc(C(F)(F)F)c23)on1 here?
Its MIC is 3.8 µM (≈ 1.65 µg/mL).

What about the IC50 [3, 8] of the same compound?
The IC50 was over 128 µM.

What does the source list for CCOC(=O)c1cc(-c2cccc(Oc3cc(C(F)(F)F)nc4ccccc34)c2)on1?
MIC [1]: 0.95 µM (≈ 0.407 µg/mL); MIC [2]: 3.7 µM (≈ 1.58 µg/mL); IC50 [3, 8]: > 128 µM
